Screening results from PubChem BioAssay.
SENP6 inh = blocks the human protease SENP6. Q9GZR1. inhibition, % at 10 µM. actives 1.8% (n = 330,000). Recombinant SENP6 catalytic domain, aminoluciferin luminescence. AID 2599;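 active = inhibition above about 50% at the single tested dose, limit read from the data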
SENP7 block = SENP7 protease inhibition. Q9BQF6. recombinant SENP7, Z-RLRGG-aminoluciferin luminescence, 40 min. inhibition, % at 5 µM. actives 1.5% (n = 330,000). AID 434973;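 active = inhibition above about 50% at the single test dose, limit read from the data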
SENP1 inh = inhibitors of human SENP1 SUMO protease catalytic domain; Q9P0U3; recombinant SENP1 catalytic domain, CyPet-SUMO1-YPet FRET cleavage; actives 0.21% (n = 360,000); inhibition, % at 10 µM; AID 624204;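 active = inhibition at least 30% at 10 µM, raw YFP signal under a set limit, fluorescence ratio 0.5 to 1.5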
Target sequence (Q9P0U3 419-644 limits assumed): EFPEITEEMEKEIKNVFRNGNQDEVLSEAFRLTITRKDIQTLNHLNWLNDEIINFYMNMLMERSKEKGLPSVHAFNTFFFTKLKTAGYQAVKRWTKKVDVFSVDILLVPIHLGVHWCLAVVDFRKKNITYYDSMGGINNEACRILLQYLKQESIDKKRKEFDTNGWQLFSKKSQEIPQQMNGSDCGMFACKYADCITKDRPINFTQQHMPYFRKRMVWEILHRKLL
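Controls: no-enzyme wells low, DMSO-plus-enzyme wells high control. Test system: human recombinant His6-tagged SENP1 catalytic domain enzyme. Reagent: SFCypet-SUMO1-SFYpet FRET protein substrate, 25 nM final. Doses: one dose per compound, 10 µM, 0.5% DMSO. Detection: FRET, CFP and YFP emission. Timing: 50 min reaction at room temperature.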
SENP8 block-1 = inhibitors of human SENP8 protease | actives 1.2% (n = 330,000) | inhibition, % at 10 µM | AID 2540 | purified SENP8, Z-RLRGG-aminoluciferin cleavage, luminescence; in the data active = inhibition above about 50%
Target sequence (Q96LD8 whole entry, looked up): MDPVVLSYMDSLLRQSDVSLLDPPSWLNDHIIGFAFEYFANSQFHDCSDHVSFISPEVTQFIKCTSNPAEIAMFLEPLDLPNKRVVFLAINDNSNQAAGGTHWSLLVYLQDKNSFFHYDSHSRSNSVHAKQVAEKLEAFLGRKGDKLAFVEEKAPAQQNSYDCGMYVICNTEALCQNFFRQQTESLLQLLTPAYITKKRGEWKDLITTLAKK
Platelet DG rel = platelet dense granule release activity; human platelet-rich plasma, SFLLRN dense granule ATP release, luminescence; inhibition, %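 (compounds screened at 7.5 µM in platelet-rich plasma)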; actives 0.22% (n = 300,000); AID 1663;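 active = mean replicate score, as percent of positive control, at or above 50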
SENP8 block-2 = SENP8 (human) protease inhibition; inhibition, % at 20 µM; AID 602440; recombinant SENP8, Nedd8 substrate fluorescence; actives 0.64% (n = 360,000); Q96LD8; in the data active = inhibition mostly above about 40%, no sharp cut-off; inactive = mostly below about 27%
SENP8 conf = human SENP8 inhibition, confirmed | shares compounds with SENP7 block | Recombinant SENP8, Z-RLRGG-aminoluciferin luminescence, 60 min | inhibition, % at 12.5 µM | actives 40% (n = 6,200);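 active = mean inhibition across replicates above about 50%, limit read from the data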
SENP6 conf = human SENP6 inhibition, confirmed; shares compounds with SENP7 block; inhibition, % at 12.5 µM; recombinant SENP6, Z-RLRGG-aminoluciferin luminescence; actives 58% (n = 6,200); AID 488915
SENP7 confirm = confirmation of human SENP7 protease inhibitors; shares compounds with SENP7 block; recombinant SENP7, Z-RLRGG-aminoluciferin luminescence, 40 min; actives 69% (n = 6,200); AID 488917; inhibition, % at 12.5 µM
Casp3 select = caspase-3 inhibition (SENP selectivity assay); shares compounds with SENP7 block; purified caspase-3, Z-DEVD-aminoluciferin luminescence, 60 min; inhibition, % at 12.5 µM; actives 60% (n = 6,200); AID 488918;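 active = mean inhibition above about 50%, limit read from the data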
SENP luc ctr = interferes with luciferase luminescence in SENP counter-screen; shares compounds with SENP7 block; Pre-incubated SENP8/Z-RLRGG-aminoluciferin, luciferase luminescence interference; inhibition, % at 12.5 µM; actives 39% (n = 6,200); AID 488919;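 active = mean inhibition above about 50% when retested at one dose, limit read from the data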
Hits are given with their value; 0 = inactive; - = no result given. Compounds with a hit are over-represented: about 2.6% of the library has one in this group of screens.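 Rule for the calls, unless noted: active = mean inhibition above about 50% in the one-dose retest (limit read from the data); inactive = the rest.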

SMILES	SENP6 inh	SENP7 block	SENP1 inh	SENP8 block-1	Platelet DG rel	SENP8 block-2	SENP8 conf	SENP6 conf	SENP7 confirm	Casp3 select	SENP luc ctr
Cc1ccc([N+](=O)[O-])cc1N	0	0	0	0	0	0	-	-	-	-	-
Cc1ccc(NC(=S)NNc2ccc(C(=O)O)cc2[N+](=O)[O-])cc1C	0	0	0	0	0	0	-	-	-	-	-
O=C(Nc1ccncc1)c1ccc(Cl)c(S(=O)(=O)N2CCCC2)c1	0	0	0	0	0	0	-	-	-	-	-
COCCNC(=O)c1n[nH]c2ccccc12	0	0	0	0	0	0	-	-	-	-	-
Cc1ccc2nc(-c3ccc(O)cc3)oc2c1	84.9	74.5	0	85.5	0	0	83.9	83.8	94.3	67.7	0
Cc1ccnc(NC(=O)/C=C/c2ccccc2Cl)c1	96	98	0	93	0	0	82	92	91	94	63
Cc1ccc2c(c1)COc1c3ccc(C(=O)N[C@@H](CO)C(C)C)cc3nn1-2	0	0	0	0	0	0	-	-	-	-	-
O=C(O)c1cccc(NC(=O)c2cc(NC(=O)c3ccccc3)cc(NC(=O)c3ccccc3)c2)c1	90	0	0	0	0	0	0	0	0	0	0
CCCCCCOc1ccc(C(=O)O)cc1C#N	76.8	0	0	61.1	0	0	61.1	60.9	85.4	76.6	75.0
CCCCOc1ccc(-c2ncc(C(=O)O)c(C)n2)cc1	86	88	0	80	0	0	88	87	98	0	64
CC(=O)Nc1ccc(-c2csc(-c3cccnc3)n2)cc1	0	51	0	0	0	0	0	0	84	62	0
Cc1ccsc1C(=O)OCc1cc(=O)n2ccsc2n1	53.2	56.7	0	0	-	0	0	0	82.5	81.2	0
O=C(N=C1SC2CS(=O)(=O)CC2N1c1ccc(OC(F)(F)F)cc1)C1CC1 (stereo not drawn)	0	0	0	0	0	0	-	-	-	-	-
O=C(O)c1cccc(NC(=O)c2ccccc2)c1	-	-	0	-	-	0	-	-	-	-	-
COc1ccc(COC(=O)c2c(C)nn(-c3ccccc3)c2Cl)cc1	61.5	0	0	0	0	0	0	0	53.8	0	0
c1ccc(-c2nccc(-c3ccc4c(c3)OCO4)n2)cc1	0	0	0	0	0	0	-	-	-	-	-
Cc1ccc(S(=O)(=O)NC(C)(C)C)cc1C(=O)OCC(=O)N1CCCC1=O	0	0	0	0	0	0	-	-	-	-	-
Cc1ccc(N=C/C(C(=O)C(F)(F)F)=C(\O)c2cccs2)cc1	0	96	0	0	0	0	0	0	0	0	56
C[C@H](CO)N1C[C@H](C)[C@@H](CN(C)S(=O)(=O)c2ccc(-n3cccn3)cc2)OCc2cn(nn2)CCCC1=O	-	-	0	-	-	0	-	-	-	-	-
Cc1ccc(C(=O)Nc2nc(C)c(C)s2)o1	74	79	0	58	0	0	0	72	92	91	75
O=C1/C(=C/c2ccc(O)c(O)c2)Oc2cc(O)ccc21	0	0	0	0	-	0	-	-	-	-	-
Cc1cc(C(=O)Nc2cccc(C(=O)O)c2)oc1C	92	98	0	92	0	0	95	95	100	86	94
O=C(O)CCN1CCN(S(=O)(=O)c2ccc3ccccc3c2)CC1	0	0	0	0	0	0	-	-	-	-	-
Cc1ccc2nc(-c3cccc(N)c3)oc2c1	95.3	97.7	0	95.5	0	0	0	97.0	102.1	95.3	94.1
CN1CCN(c2cc(N3CCN(C(=O)c4ccco4)CC3)c3c4c(onc24)-c2ccccc2C3=O)CC1	55	0	49	0	0	65	0	0	0	0	0
O=C(Nc1cccc(Cl)c1)Nc1ccccc1C(=O)NCc1ccco1	73	76	0	68	0	0	0	0	96	0	0
